In ChEMBL document CHEMBL1146363, “Synthesis of novel diarylpyrimidine analogues of TMC278 and their antiviral activity against HIV-1 wild-type and mutant strains” (Eur J Med Chem, 2007):

Key:
[1] = system: Human immunodeficiency virus 1; test: Antiviral activity against HIV1 LAI with RT Y188L mutation in MT4 cells by EGFP based replication assay; format: functional, organism-based; details: Human immunodeficiency virus 1, LAI
How it was run: (§1)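 MT4-LTR-EGFP indicator cells (EGFP under HIV-1 LTR, induced via Tat) mixed with HIV-1 LAI or LAI-derived RT mutant and serial 4-fold compound dilutions; incubated 37 °C for 3 days. EGFP expression read by argon laser-scanning microscopy. EC50 = concentration inhibiting 50% of virus-induced EGFP signal, by linear interpolation of signal versus log concentration.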

[2] = system: Human immunodeficiency virus 1; test: Antiviral activity against HIV1 LAI with RT L100I mutation in MT4 cells by EGFP based replication assay; format: functional, organism-based; details: Human immunodeficiency virus 1, LAI
How it was run: (§2)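 MT4-LTR-EGFP indicator cells (EGFP under HIV-1 LTR, induced via Tat) mixed with HIV-1 LAI or LAI-derived RT mutant and serial 4-fold compound dilutions; incubated 37 °C for 3 days. EGFP expression read by argon laser-scanning microscopy.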

[3] = system: Human immunodeficiency virus 1; test: Antiviral activity against HIV1 LAI with RT L100I and K103N mutation in MT4 cells by EGFP based replication assay; format: functional, organism-based; details: Human immunodeficiency virus 1, LAI; how it was run: as §1
[4] = Cytotoxicity against human MT4 cells after 3 days by EGFP based replication assay; format: cell-based
How it was run: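 Uninfected MT4-CMV-EGFP cells, which express EGFP constitutively, were exposed to serial 4-fold compound dilutions at 37 °C for 3 days. EGFP was read by argon laser-scanning microscopy. CC50 was obtained by linear interpolation of EGFP signal against log concentration.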

[5] = system: Human immunodeficiency virus 1; test: Antiviral activity against HIV1 LAI with RT K103N and Y181C mutation in MT4 cells by EGFP based replication assay; format: functional, organism-based; details: Human immunodeficiency virus 1, LAI; how it was run: as §1
[6] = system: Human immunodeficiency virus 1; test: Antiviral activity against HIV1 LAI with RT F227C and V106A mutation in MT4 cells by EGFP based replication assay; format: functional, organism-based; details: Human immunodeficiency virus 1, LAI; how it was run: as §1
[7] = system: Human immunodeficiency virus 1; test: Antiviral activity against HIV1 LAI with RT K103N mutation in MT4 cells by EGFP based replication assay; format: functional, organism-based; details: Human immunodeficiency virus 1, LAI; how it was run: as §1
[8] = system: Human immunodeficiency virus 1; test: Antiviral activity against HIV1 LAI with RT F227C mutation in MT4 cells by EGFP based replication assay; format: functional, organism-based; details: Human immunodeficiency virus 1, LAI; how it was run: as §1
[9] = system: Human immunodeficiency virus 1; test: Antiviral activity against HIV1 LAI with RT Y181C mutation in MT4 cells by EGFP based replication assay; format: functional, organism-based; details: Human immunodeficiency virus 1, LAI; how it was run: as §1
[10] = system: Human immunodeficiency virus 1; test: Antiviral activity against wild type HIV1 LAI infected in MT4 cells by EGFP based replication assay; format: functional, organism-based; details: Human immunodeficiency virus 1, LAI; how it was run: as §2
[11] = Selectivity index, ratio of CC50 for human MT4 cells to EC50 for HIV1 LAI; format: functional
[12] = AUC in Wistar rat at 10 mg/kg, po; format: ADME, organism-based; design: dose 10 mg/kg, route oral; details: plasma
[13] = Half life in Wistar rat at 10 mg/kg, po after 6 hrs; format: ADME, organism-based; design: dose 10 mg/kg, route oral; details: in vivo
[14] = Half life in Beagle dog at 10 mg/kg, po after 23 hrs; format: ADME, organism-based, Canis lupus familiaris; design: dose 10 mg/kg, route oral; details: in vivo
[15] = Metabolic stability in human liver microsomes after 15 mins; format: ADME, Microsome; details: read-out: Stability
How it was run: (§3)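 Liver microsomes were the 100,000×g pellet of S9 from tissue homogenized in 0.1 M phosphate, pH 7.4. Incubations contained 1 mg/mL protein in 0.1 M phosphate pH 7.4 with an NADPH-generating system, plus a heat-inactivated control. After 5 min preincubation at 37 °C, NADP started the reaction, which ran 15 min and was stopped with DMSO or acetonitrile. Duplicates, LC-MS; fraction remaining relative to T=0.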

[16] = Cmax in Beagle dog at 10 mg/kg, po; format: ADME, organism-based, Canis lupus familiaris; design: dose 10 mg/kg, route oral; details: in vivo
[17] = Metabolic stability in rat liver microsomes after 15 mins; format: ADME, Microsome; details: read-out: Stability; how it was run: as §3
[18] = Metabolic stability in dog liver microsomes after 15 mins; format: ADME, Canis lupus familiaris, Microsome; details: read-out: Stability; how it was run: as §3
[19] = AUC in Beagle dog at 10 mg/kg, po; format: ADME, organism-based, Canis lupus familiaris; design: dose 10 mg/kg, route oral; details: plasma
[20] = Cmax in Wistar rat at 10 mg/kg, po; format: ADME, organism-based; design: dose 10 mg/kg, route oral; details: in vivo

Compound | EC50 [1] [nM] | EC50 [2] [nM] | EC50 [3] [nM] | CC50 at 72 h [4] [nM] | EC50 [5] [nM] | EC50 [6] [nM] | EC50 [7] [nM] | EC50 [8] [nM] | EC50 [9] [nM] | EC50 [10] [nM] | Ratio CC50/EC50 [11] | AUC [12] [ng·h/mL] | half-life [13] [h] | half-life [14] [h] | remaining at 0.25 h [15] [%] | Cmax [16] [ng/mL] | remaining at 0.25 h [17] [%] | remaining at 0.25 h [18] [%] | AUC [19] [ng·h/mL] | Cmax [20] [ng/mL]
O=C1Nc2ccc(Cl)cc2C(C#CC2CC2)(C(F)(F)F)O1 (single isomer, unassigned) [EFAVIRENZ] | 55 | 31 | 1460 | 32300 | 55 | 4.1 | 46.4 | 46.9 | 3.9 |  |  |  |  |  |  |  |  |  |  | 
Cc1ccnc2c1NC(=O)c1cccnc1N2C1CC1 [NEVIRAPINE] | 5910 |  | 3530 | 31600 | 14500 | 2700 | 1980 | 827 | 7080 | 33.3 |  |  |  |  |  |  |  |  |  | 
Cc1cc(/C=C/C#N)ccc1N(C)c1ccnc(Nc2ccc(C#N)cc2)n1 | 16.8 | 2.5 | 104 | 11600 | 160 | 1.5 | 0.7 | 1 | 12 | 1 | 11351 |  |  |  |  |  |  |  |  | 
Cc1cc(/C=C\C#N)cc(C)c1Sc1ccnc(Nc2ccc(C#N)cc2)n1 | 2.8 | 2.6 | 79.2 | > 25000 | 18.6 | 1.1 | 0.7 | 1.4 | 5.8 | 3.7 | >6821 |  |  |  |  |  |  |  |  | 
COc1cc(/C=C/C#N)cc(Cl)c1Nc1ccnc(Nc2ccc(C#N)cc2)n1 | 2.5 | 0.2 | 15.8 | 398 | 2 | 0.3 | 0.3 | 0.8 | 1 | 0.1 | 3981 | 410 | 3.83 | 14.5 | 26 | 2180 | 53 | 58 | 44500 | 199
Cc1cc(/C=C/C#N)cc(C)c1Oc1ccnc(Nc2ccc(C#N)cc2)n1 | 1.6 | 0.6 | 3.7 | > 25000 | 4.3 | 0.6 | 0.2 | 0.7 | 3.2 | 0.9 | 28302 |  |  |  |  |  |  |  |  | 
Cc1cc(/C=C/C#N)cc(C)c1Nc1ccnc(Nc2ccc(C#N)cc2)n1 [RILPIVIRINE] | 1.2 | 0.5 | 7.5 | 2000 | 3.2 | 0.5 | […] | 0.5 | […] |  |  | 9650 | […] | 23 | 26 | 1050 | 73 | 65 | […] | 1940
Cc1cc(/C=C/C#N)cc(C(C)C)c1Nc1ccnc(Nc2ccc(C#N)cc2)n1 | 3.8 | 3.1 | 38.3 | 11800 | 10.6 | 3.2 | 1.3 | 3.9 | 11.1 | 4 | 2947 |  |  |  |  |  |  |  |  | 
CCc1cc(/C=C/C#N)cc(C)c1Nc1ccnc(Nc2ccc(C#N)cc2)n1 | 2.6 | 0.9 | 8.2 | 2550 | 5.3 | 0.9 | 0.5 | 1.1 | 4 | 3 | 841 |  |  |  |  |  |  |  |  | 
CC(C)Nc1cccnc1N1CCN(C(=O)c2cc3cc(NS(C)(=O)=O)ccc3[nH]2)CC1 [DELAVIRDINE] | 1020 | 9530 | 20600 | 67200 | 38400 | 721 | 10200 | 4560 | 9040 | 122 | >550 |  |  |  |  |  |  |  |  | 
COc1cc(/C=C/C#N)cc(C)c1Nc1ccnc(Nc2ccc(C#N)cc2)n1 | 0.9 | 0.5 | 21.1 | 633 | 4.3 | 0.3 | < 0.1 | 0.3 | 1.9 | 0.7 | 846 |  |  |  |  |  |  |  |  | 
N#C/C=C/c1ccc(Nc2ccnc(Nc3ccc(C#N)cc3)n2)cc1 | 303 | 585 | 6440 | > 25000 | 3950 | 76.1 | 57.7 | 98.4 | 1520 | 33.9 | >737 |  |  |  |  |  |  |  |  | 
Cc1cc(/C=C/C#N)cc(Cl)c1Nc1ccnc(Nc2ccc(C#N)cc2)n1 | 2.3 | 0.4 | 6.6 | 2610 | 4.1 | 0.5 | 0.1 | 0.5 | 2.3 | 0.8 | 3316 | 910 | 3.54 | 14.5 | 39 | 1040 | 72 | 60 | 17600 | 182
Cc1cc(/C=C/C#N)ccc1Nc1ccnc(Nc2ccc(C#N)cc2)n1 | 43.6 | 9.2 | 479 | > 25000 | 89.6 | 1.2 | 0.6 | 1.2 | 13.4 | 0.9 | >29372 |  |  |  |  |  |  |  |  | 
